Redox H2O2 prof: compounds producing H2O2 with reducing agent – biochemical, NIH compound library profiling, artefact control for MLSCN library redox annotation, primary screen. DTT-dependent redox cycling H2O2, phenol red/HRP absorbance; 100% = 100 µM peroxide control, 0% = buffer. activation, % at 10 µM. 200,000 tested, 0.03% active;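 active = activation of at least 50% relative to the plate's high and low controls in the primary single-dose screen; inactive = activation below 50%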;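 also: compound incubated with DTT at 0.8 mM final as the reducing agent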
T cruzi inh: T. cruzi replication inhibition; 300,000 tested, 1.4% active; T. cruzi beta-gal in NIH3T3, luminescence, 90 h; inhibition, % (concentration not given with the values);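 active = mean inhibition across valid replicates above about 55%, limit read from the data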;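 also: signal also drops with host cell toxicity which is not excluded here; higher percent means less beta-gal luminescence so fewer parasites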
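Incubation – ≥90 h infection period, 3 h prior cell attachment · System – NIH/3T3 fibroblasts plus reporter T. cruzi · Doses – compound pinned at 50 nL/well, DMSO · Read-out basis – percent inhibition of parasite-derived β-gal signal · Signal – luminescent β-galactosidase signal after 60 min lysis · Also added – 5000 T. cruzi trypomastigotes/well · Medium – Low-serum DMEM with 2% FBS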
L major viab: inhibitors of Leishmania major promastigote growth; AID 1063; inhibition, % at 10 µM; Leishmania major promastigotes, resazurin fluorescence viability; 200,000 tested, 9% active; in the data active = inhibition above about 50%;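 also: promastigotes grown with compound for 44 hours at 28 °C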
Hep lipid drop: modulators of hepatic lipid droplet formation; 240,000 tested, 0.4% active; AID 1656; inhibition, % at 6.5 µM; AML12 mouse hepatocytes, oleate lipid droplets, BODIPY imaging;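 active = lipid droplet intensity inhibited by at least 50%, with more than 500 cells counted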
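Assay system: AML12 hepatocytes (mouse) / Also added: 100 µM oleic acid challenge / Times: overnight treatment with compound plus oleate / Detection: high-content imaging of BODIPY-stained droplets and DAPI nuclei / Evaluation: % inhibition of lipid droplet signal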
MPTP inh: blocks calcium-induced mitochondrial swelling. isolated mouse mitochondria, Ca2+ swelling absorbance, 30 min. 360,000 tested, 1.4% active. inhibition, % at 10 µM;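 active = inhibition of 50% or more, scaled per plate between neutral and stimulator controls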
Of the large screens only hits and unclear results are named; the others gave an inactive call. Only a selection was taken, and hits are over-represented in it overall.

COc1ccc([N+](=O)[O-])cc1NC(=O)COC(=O)c1ccccc1C(=O)c1ccccc1	L major viab 92
CN(C)CCCN1c2ccccc2Sc2ccc3ccccc3c21	none (no result: Redox H2O2 prof, T cruzi inh, L major viab, Hep lipid drop)
COc1ccc(Nc2nnc(Cc3ccc(Cl)cc3)c(=O)[nH]2)c(OC)c1	none
Cc1[nH]c2ccccc2c1C(=O)COC(=O)c1ccc([N+](=O)[O-])s1	T cruzi inh 74.2, L major viab 100.5
CCOC(=O)c1ccc(NS(=O)(=O)c2c(N)n(C)c(=O)n(C)c2=O)cc1	none (no result: Redox H2O2 prof, L major viab, Hep lipid drop)
COc1ccc(S(=O)(=O)N2CCOCC2)cc1NC(=O)C1CCN(S(=O)(=O)c2ccc(Cl)cc2)CC1	none (no result: Redox H2O2 prof, T cruzi inh, L major viab, Hep lipid drop)
CN(C)CCN=Cc1c(O)n(Cc2ccc3c(c2)OCO3)c(=O)c2ccccc12	L major viab 74
Cc1cc(C)nc(NS(=O)(=O)c2ccc(N/C=C/C(=O)c3ccc(Cl)cc3)cc2)n1	L major viab 57.5
CN(C)CCN(Cc1ccc(Cl)cc1)c1ccccn1	L major viab 99
CCN(CC)S(=O)(=O)c1ccc(C)c(NC(=O)CNc2cccc(S(=O)(=O)N3CCOCC3)c2)c1	none (no result: Redox H2O2 prof, L major viab, Hep lipid drop)
O=C1C2CCCCC2C(=O)N1c1ccc(NC2CCCCC2)c([N+](=O)[O-])c1 (configuration not stated)	L major viab 52
CCC(C)(C)NC(=O)C(c1ccccc1F)N(Cc1ccco1)C(=O)c1csnn1 (configuration not stated)	L major viab 57 (no result: Hep lipid drop)
COc1ccc(NC(=S)N(CCCN2CCCC2)Cc2ccco2)cc1	none
CC1=C(C(=O)OC2CCCC2)C(c2ccc(C)o2)C2=C(CC(c3cccs3)CC2=O)N1 (configuration not stated)	L major viab 83
CCC(C(=O)OCCOCCN(CC)CC)c1ccccc1 (configuration not stated)	none (no result: Redox H2O2 prof, L major viab)
Cc1cc(C)c(S(=O)(=O)N2CCN=C2c2ccccc2)cc1C	none
O=C(COC(=O)CN1C(=O)C2CCCCC2C1=O)Nc1cc(S(=O)(=O)N2CCOCC2)ccc1Cl (configuration not stated)	none
O=[N+]([O-])c1ccc(/C=N/N=C/c2ccc([N+](=O)[O-])o2)o1	L major viab 100.4 (no result: T cruzi inh)
CCOC(=O)N1CCC(N2CCCC(C(=O)c3ccccc3OC)C2)CC1 (configuration not stated)	L major viab 80.4
CCc1ncc(CN2CCCCC2C(=O)Nc2ccc(Oc3ccccc3)nc2)cn1 (configuration not stated)	none (no result: Redox H2O2 prof, L major viab)
O=C(Nc1ccc2c(c1)OCO2)c1cc(-c2cccc(O)c2)on1	none (no result: Redox H2O2 prof, L major viab)
C1CCC(n2nnnc2CN2CCN(C3CCCC3)CC2)CC1	L major viab 90 (no result: Hep lipid drop)
O=C(COC(=O)CN1C(=O)C2CCCCC2C1=O)Nc1ccc(S(=O)(=O)N2CCOCC2)cc1 (configuration not stated)	L major viab 57
COC(=O)Nc1nc(-c2cc(Cl)ccc2Cl)cs1	T cruzi inh 80
Cc1cccc(NC(=O)c2ccc(CN3CCc4ccccc4C3)cc2)c1C	L major viab 57.0
COc1ccc(OCc2cc(C(=O)NCc3nc(C)cs3)no2)c(Cl)c1	none (no result: Redox H2O2 prof, L major viab)
Cc1cc(C)nc(Nc2nc(C(N)Cc3ccccc3)cs2)n1 (configuration not stated)	none (no result: Redox H2O2 prof, T cruzi inh, L major viab, Hep lipid drop)
OC(COCc1ccccc1)CN1CCN(Cc2ccc3c(c2)OCO3)CC1 (configuration not stated)	L major viab 90
Cc1ccc(C(C)C)c(OCCCNCc2cccnc2)c1	L major viab 87
CSCCC(NC(=O)c1ccccc1)C(=O)Nc1ccc(NC(C)=O)cc1 (configuration not stated)	L major viab 55.0 (no result: MPTP inh)
Nc1[nH]n2c(=O)cc(-c3ccccc3)nc2c1N=Nc1ccc(S(N)(=O)=O)cc1	none
CN(C)NC(=S)NC1CC2CCC1C2 (configuration not stated)	none (no result: Redox H2O2 prof, L major viab)
O=C(CCl)NC(=O)NC12CC3CC(CC(C3)C1)C2	L major viab 100.5
CC(=O)Nc1ccc(Nc2ccc(S(=O)(=O)C(F)(F)F)cc2[N+](=O)[O-])cc1	L major viab 56
CCCCOc1ccc(C(=O)N/C(=C\c2ccc(OC)cc2)C(=O)OCc2ccco2)cc1	L major viab 96.4 (no result: Hep lipid drop)
O=C(N/N=C/c1sc(N2CCOCC2)nc1-c1ccccc1)c1ccccc1F	none (no result: Redox H2O2 prof, L major viab, MPTP inh)
CCOC(=O)c1c(C(C)(C)C)oc2ccc(O)cc12	L major viab 100 (no result: T cruzi inh, Hep lipid drop)
Cc1c(CCOC(=O)c2ccc(Cl)cc2Cl)sc[n+]1CC(=O)c1ccccc1	none (no result: Redox H2O2 prof, T cruzi inh, L major viab, Hep lipid drop)
Cc1[nH]nc(C(=O)NN=Cc2ccccc2Cl)c1N=NN(C)C	none (no result: Redox H2O2 prof, T cruzi inh, L major viab, Hep lipid drop)
